Compound activity (PubChem BioAssay)
A selection: hits, their analogues and other compounds. The true share with any hit is near 3.5%.
RGS4 pot: potentiators or activators of RGS4; HEK293 M3R/inducible RGS4, carbachol calcium flux Fluo4; active compounds read low; B-score at 10 µM; 310,000 compounds, 0.92% hits;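 active = B-score of the integrated calcium signal more than 4 SD below the library mean, with starting fluorescence not abnormally high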;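 note: negative B-score means reduced calcium response which marks RGS4 activation or potentiation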
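test system = M3R-expressing HEK293 line, RGS4 induced by doxycycline | probe or stimulus = carbachol at ECmax as muscarinic agonist stimulus | timing = dye loading 30 min 37 °C, buffer rest 30 min RT | signal = calcium dye Fluo4 fluorescence | evaluation = B score from integrated fluorescence ratio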
MrgX1 allo act: allosterically activates human MrgX1 receptor signaling; MrgX1-HEK293, Fluo-4 calcium flux, FDSS; active compounds read high; 310,000 compounds, 0.63% hits; B-score at 10 µM; Q96LB2;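 active = plate-corrected calcium response at least 3 library SD above typical, normal starting fluorescence, not activating the receptor alone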;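 note: compound read alongside a low EC10 to EC30 dose of BAM8-22 agonist; peak minus trough fluorescence over baseline measured at the second addition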
Target sequence (Q96LB2 whole entry, looked up): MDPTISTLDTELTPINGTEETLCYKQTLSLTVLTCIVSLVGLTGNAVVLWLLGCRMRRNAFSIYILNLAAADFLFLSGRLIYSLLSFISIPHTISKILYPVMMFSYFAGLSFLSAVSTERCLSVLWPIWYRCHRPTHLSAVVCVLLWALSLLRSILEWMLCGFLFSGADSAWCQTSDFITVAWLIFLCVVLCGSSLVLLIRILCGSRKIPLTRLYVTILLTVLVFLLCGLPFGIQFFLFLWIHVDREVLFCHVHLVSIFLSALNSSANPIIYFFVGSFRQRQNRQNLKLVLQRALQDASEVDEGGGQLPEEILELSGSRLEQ
MrgX1 agonist: activates human MrgX1 receptor signaling | MrgX1-HEK293 cells, Fluo-4 calcium fluorescence, agonist mode; active compounds read high | B-score at 10 µM | 310,000 compounds, 0.44% hits | AID 588627;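 active = calcium response B-score plate-corrected fluorescence ratio at least 3 library SD, with starting fluorescence B-score inside 5 SD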
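times = overnight plating, then 30 min 37 °C plus 30 min room-temperature dye loading | assay system = stable human MrgX1 HEK293 cell line | input = fifteen thousand cells per well | signal = kinetic calcium dye fluorescence, Fluo-4 NW | dosing = compound delivered in addition one of three | read-out = B-scored fluorescence response ratio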
RGS4 inh: inhibitors of human RGS4; B-score at 10 µM; 310,000 compounds, 0.45% hits; P49798; AID 463165; HEK293 M3R/RGS4 inducible, Fluo-4 calcium flux; active compounds read high; triggered by carbachol at its EC20;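 active = B-score, a plate-corrected calcium signal, over three deviations above library mean, with baseline fluorescence within five deviations of library mean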;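 note: RGS4 expression induced by doxycycline in cells with stable M3 receptor; B-score is computed from the integrated fluorescence ratio over baseline after carbachol; higher B-score means a larger calcium signal and so more RGS4 inhibition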
Target sequence (P49798 whole entry, looked up): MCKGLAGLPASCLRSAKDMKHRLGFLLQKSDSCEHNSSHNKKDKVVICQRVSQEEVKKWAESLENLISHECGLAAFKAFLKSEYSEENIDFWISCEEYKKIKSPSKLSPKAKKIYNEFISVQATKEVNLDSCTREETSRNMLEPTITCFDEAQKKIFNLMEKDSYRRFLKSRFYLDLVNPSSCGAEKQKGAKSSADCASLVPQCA
MrgX1 antagonist: human MrgX1 receptor antagonism, primary screen; Q96LB2; MRGX1-HEK293 calcium flux, Fluo-4, BAM8-22 antagonism; active compounds read low; B-score at 10 µM; 310,000 compounds, 1.3% hits; AID 588676;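 active = calcium-response B-score plate-corrected more than 3 library SD below zero, starting fluorescence within 5 deviations, no agonist response on first addition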;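 note: peak minus trough fluorescence over baseline after final BAM8-22 challenge near maximal dose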
MrgX1 ant reconf: reconfirmed antagonist of human MrgX1 receptor signaling. shares compounds with MrgX1 antagonist. MrgX1-HEK293, BAM8-22 calcium flux, Fluo-4; active compounds read low. remaining BAM8-22 calcium response % of control (active compounds read low), % at 10 µM. 2,300 compounds, 19% hits;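 active = remaining agonist calcium response no higher than 100% minus 3 SD of agonist-only control wells, with starting fluorescence near control levels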;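 note: agonist BAM8-22 given at a near maximal EC90 to ECmax level; peak minus minimum fluorescence divided by baseline after agonist addition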
HEK293 Ca flux: MrgX1 antagonist counter-screen hit in parental HEK293 cells; 4,000 compounds, 2% hits; Fluo-4 calcium fluorescence, FDSS; shares compounds with MrgX1 antagonist; fluorescence ratio F(max-min)/F0 at 10 µM; AID 624111;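 active = duplicate-averaged calcium fluorescence ratio at least three times the standard deviation of buffer wells, a nonspecific response in parental cells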
HEK293 Ca counter: counter-screen for MrgX1 allosteric activators: effect in parental HEK293 cells; 4,000 compounds, 0.4% hits; AID 624114; fluorescence ratio F(max-min)/F0 at 10 µM; shares compounds with MrgX1 antagonist; parental HEK293 calcium flux, Fluo-4 fluorescence ratio; active compounds read high;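 active = calcium fluorescence ratio, averaged over duplicates, at least 3 SD of the buffer-well ratio, meaning a nonspecific response in receptor-free cells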;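 note: untransfected parental HEK293 lacking MrgX1 used as counterscreen for MrgX1 allosteric activators; fluorescence change taken during the second addition on a kinetic imager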
HEK293 Ca cntr2: activity in parental HEK293 cells lacking MrgX1 receptor; shares compounds with MrgX1 antagonist; Fluo-4 calcium fluorescence (FDSS); active compounds read high; fluorescence ratio F(max-min)/F0 at 10 µM; 4,000 compounds, 8.7% hits;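 active = calcium fluorescence ratio at least three times the spread of buffer wells, meaning a non-specific response in parental cells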
An asterisk follows results filed as active; i = inactive; . = no result shown.

SMILES | RGS4 pot | MrgX1 allo act | MrgX1 agonist | RGS4 inh | MrgX1 antagonist | MrgX1 ant reconf | HEK293 Ca flux | HEK293 Ca counter | HEK293 Ca cntr2
CCOC(=O)CC1C(=O)NCCN1S(=O)(=O)c1ccc(NC(C)=O)cc1 (stereo unspecified) | i | i | i | i | -6.5* | i | i | i | i
CC1CN(C(=O)Nc2ccc(Br)cc2Cl)CC(C)O1 (stereo unspecified) | i | i | i | i | -6.38* | i | i | i | i
CC(C)CC(=O)/C(=C/c1ccc(N(C)C)cc1)n1cncn1 | i | i | i | i | i | . | . | . | .
CN1CCC(NCCC(c2ccc(F)cc2)c2ccc(Cl)cc2)CC1 (stereo unspecified) | i | i | i | i | -4.56* | i | i | i | i
CCOC(=O)N1CCN(C(=O)C2CCN(Cc3nc(-c4ccccc4C)oc3C)CC2)CC1 | i | i | i | i | -4.8* | i | i | i | i
CCN(Cc1ccccc1)C(=O)CN1C(=O)NC(CC)(c2ccc(F)cc2)C1=O (stereo unspecified) | i | i | i | i | i | . | . | . | .
Cc1cc(C)cc(NC(=O)c2cc(S(=O)(=O)N3CCCC3)cn2C)c1 | i | i | i | i | -6.91* | i | i | i | i
COc1cc(NC(=O)CN(C)CCOc2ccccc2)c(C)cc1[N+](=O)[O-] | i | i | i | i | i | . | . | . | .
CCOc1ccccc1N(CC(=O)OC)S(C)(=O)=O | i | i | i | i | -6.16* | i | i | i | i
COc1ccc(Cl)cc1-n1c(C)ccc1C | i | i | i | i | -8.4* | i | i | i | i
CC(C)(C)c1[nH]nc2c1C(c1cccnc1)C(C#N)=C(N)O2 (stereo unspecified) | i | i | i | i | i | . | . | . | .
Cn1c(=O)c2nnn(/N=C(\c3ccccc3)C3CC3)c2n(C)c1=O | i | i | i | i | -5.08* | 67.7%* | i | i | i
OC(CNCC1COc2ccccc2O1)COc1ccccc1F (stereo unspecified) | i | i | i | i | i | . | . | . | .
COc1ccc(CCC(=O)Nc2ccc(Cl)c(S(=O)(=O)N3CCCC3)c2)cc1 | i | i | i | i | -5.94* | 78.1%* | i | i | i
CCCn1c(SCC(=O)Nc2cccc(NC(C)=O)c2)nnc1C(C)C | i | i | i | i | i | . | . | . | .
Cc1ccccc1NC(=O)C1C2/C=C\CCCCC21 (stereo unspecified) | i | i | i | i | -4.53* | i | i | i | i
COc1ccccc1Cn1c(=O)oc2ccc(C)cc21 | i | i | i | i | i | . | . | . | .
O=C1CCc2cc(NS(=O)(=O)c3ccccc3)cc3c2N1CC3 | i | i | i | i | i | . | . | . | .
CCOc1cc(-c2c(C#N)c(N)nc3c2CCCC3C)ccc1O (stereo unspecified) | i | i | i | i | -4.74* | i | i | i | i
CCN(CC)c1ccc(C=Nc2ccc(N(C)C)cc2)c(O)c1 | i | i | i | i | -4.64* | 66.3%* | i | i | i
CC1CC1C(=O)OCC(=O)N(C)c1c(N)n(Cc2ccccc2)c(=O)[nH]c1=O (stereo unspecified) | i | i | i | i | i | . | . | . | .
O=[N+]([O-])c1cccc(N(CC2CO2)S(=O)(=O)c2ccccc2)c1 (stereo unspecified) | i | i | i | i | i | . | . | . | .
COc1cc(NC(=O)c2nccnc2C(=O)O)cc(OC)c1 | i | i | i | i | -6.02* | i | i | i | i
CNCc1ccccc1OCC(=O)Nc1ccccc1 | i | i | i | i | -4.59* | i | i | i | i
CN(CCOc1ccccc1)C(=O)CCc1c[nH]c2ccccc12 | i | i | i | i | i | . | . | . | .
SMILES | RGS4 pot | MrgX1 allo act | MrgX1 agonist | RGS4 inh | MrgX1 antagonist | MrgX1 ant reconf | HEK293 Ca flux | HEK293 Ca counter | HEK293 Ca cntr2
CCOC(=O)C1CCN(C(=O)CCCN2C(=O)c3ccccc3C2=O)CC1 | i | i | i | i | -10.1* | i | i | i | i
OCC[C@@H]1C[C@@H](O)[C@H](O)[C@@]2(CCc3ccccc3CO2)O1 | i | i | i | i | -5.01* | i | i | i | i
COC(=O)c1ccc(C(=O)N(C)C2CCCN(Cc3ccccc3F)C2)cc1 (stereo unspecified) | i | i | i | i | i | . | . | . | .
O=C1/C(=C\c2ccc(Br)cc2)SC(=S)N1NS(=O)(=O)c1ccccc1 | i | i | i | i | i | . | . | . | .
CCCNC(=O)N1CCC(C(=O)c2cccc(F)c2)CC1 | i | i | i | i | -4.86* | i | i | i | i
CCN(CC)c1ccc(N=Cc2ccc(N(CC)CC)cc2O)cc1 | i | i | i | i | -8.15* | i | 0.238* | i | 46.2*
Cc1ccc(OCCC(=O)OC(C)C(=O)NC2CC2)cc1 (stereo unspecified) | i | i | i | i | i | . | . | . | .
Cc1ccccc1NC(=O)C1CCN(S(=O)(=O)c2cccc3nonc23)CC1 | i | i | i | i | i | . | . | . | .
O=C(c1cnn2c(C(F)F)cc(-c3ccccc3)nc12)N1CCc2ccccc21 | i | i | i | i | -4.73* | i | i | i | i
O=C(CSc1nnc(C2COc3ccccc3O2)o1)N1CCCc2ccccc21 (stereo unspecified) | i | i | i | i | -4.54* | i | i | i | i
CC(=O)c1cccc(NC(=O)C2CC(=O)N(CCc3ccccc3)C2)c1 (stereo unspecified) | i | i | i | i | -5.19* | i | i | i | i
CCC[C@H]1COCCS(=O)(=O)N1Cc1ccccc1F | i | i | i | i | i | . | . | . | .
CC/C(=N/NC(=O)c1ccccc1O)c1c(C)[nH]n(-c2ccccc2)c1=O | i | i | i | i | i | . | . | . | .
CN1CCN(C(=O)CCCN2C(=O)/C(=C/c3ccccc3)SC2=S)CC1 | i | i | i | i | i | . | . | . | .
